For seven compounds, IC50 results are on record in ChEMBL document CHEMBL1221308, “Synthesis and biological evaluation of new jasplakinolide (jaspamide) analogs” (Bioorg Med Chem Lett, 2010).

Structures are written as SMILES.

This test concerns CA46. Briefly: Growth inhibition of human CA46 cells […] after 24 hrs. The class given is functional, cell-based. The gist of the method:
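Human CA46 Burkitt lymphoma cells treated for 24 h; growth read as cell number, IC50 derived from that count.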

Consider `COc1ccc([C@H]2CC(=O)O[C@@H](C)C[C@@H](C)/C=C(\C)C[C@@H](C)C(=O)N[C@@H](C)C(=O)N(C)[C@H](Cc3c(Br)[nH]c4ccccc34)C(=O)N2)cc1`, for which the half-maximal inhibitory concentration (IC50) (in general, the midpoint of a concentration-inhibition curve) (Homo sapiens, CA46, 24 h) is 20 nM.

On to `C/C1=C\[C@H](C)C[C@H](C)OC(=O)C[C@H](c2ccccc2)NC(=O)[C@@H](Cc2c(Br)[nH]c3ccccc23)N(C)C(=O)[C@H](C)NC(=O)CC1`, for which the IC50 (Homo sapiens, CA46, 24 h) came to 200 nM.

`COc1ccc([C@H]2CC(=O)O[C@@H](C)C[C@@H](C)/C=C(\C)CCC(=O)N[C@@H](C)C(=O)N[C@H](Cc3c(Br)[nH]c4ccccc34)C(=O)N2)cc1`: for the setting “Homo sapiens, CA46, 24 h”, the half-inhibitory concentration (IC50) is 3000 nM.

`COc1ccc([C@H]2CC(=O)O[C@@H](C)C[C@@H](C)/C=C(\C)CCC(=O)N[C@@H](C)C(=O)N(C)[C@H](Cc3c[nH]c4ccccc34)C(=O)N2)cc1`: the IC50 (Homo sapiens, CA46, 24 h) was determined as 200 nM.

As to `COc1ccc([C@H]2CC(=O)O[C@@H](C)C[C@@H](C)/C=C(\C)CCC(=O)NCC(=O)N(C)[C@H](Cc3c(Br)[nH]c4ccccc34)C(=O)N2)cc1`, for the setting “Homo sapiens, CA46, 24 h”, the half-maximal inhibitory concentration (IC50) was 300 nM.

For `COc1ccc([C@H]2CC(=O)NC(C)C[C@@H](C)/C=C(\C)CCC(=O)N[C@@H](C)C(=O)N(C)[C@H](Cc3c(Br)[nH]c4ccccc34)C(=O)N2)cc1` (single isomer, unassigned; diastereomer 2), the IC50 (ca46) came out at 3000 nM.

Turning to `COc1ccc([C@H]2CC(=O)NC(C)C[C@@H](C)/C=C(\C)CCC(=O)N[C@@H](C)C(=O)N(C)[C@H](Cc3c(Br)[nH]c4ccccc34)C(=O)N2)cc1` (stereo in doubt), where the note is “ca46”, the 50% inhibitory concentration (IC50) was 750 nM.
